ChEMBL document CHEMBL5390200, “Synthesis and evaluation of DAG-lactone derivatives with HIV-1 latency reversing activity” (Eur J Med Chem, 2023)

Key:
[1] = Cytotoxicity against human Jurkat cells assessed as reduction in cell viability incubated for 24 hrs by Ghost dye 780 staining based flow cytometric analysis; assay type: toxicity
[2] = test system: Human immunodeficiency virus 1; experiment: HIV1-latency reversing activity in human J-Lat 10.6 cells assessed as change in GFP expression incubated for 24 hrs by flow cytometric analysis; assay type: functional, organism-based; conditions: Human immunodeficiency virus 1, J-Lat 10.6, 24 h
How it was run: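 Cells seeded at 2 × 10^5 per well and exposed to a range of compound concentrations for 24 h; 10 nM PMA served as reference. GFP-positive cells counted by flow cytometry. Means ± SD from at least two independent experiments.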

[3] = Stability of the compound assessed as porcine liver esterase-mediated hydrolysis measured after 1 to 24 hrs by HPLC analysis; assay type: ADME, Sus scrofa; conditions: pig, isolated protein; time 1-24 hrs
How it was run: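 Compounds taken from 100 mM DMSO stock to 1 mM final in 50 mM HEPES pH 7.2 with 0.01 U PLE, then held at 37 °C. Aliquots sampled at 1, 3, 6 and 24 h and quenched into equal volume MeCN/0.1% TFA. C18 reversed-phase HPLC with 0–95% MeCN gradient over 40 min, UV detection at 245 nm. Residual peak area normalized to 0 h.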

[4] = biological target: Protein kinase C delta type (Homo sapiens, UniProt Q05655); experiment: Binding affinity to PKCdelta C1B domain (231 to 281 residues) (unknown origin) by 6-methoxynaphthalene DAG lactone probe based fluorescence quenching assay
Protein kinase C delta type, sequence (Q05655 whole entry, the tested form may be a part): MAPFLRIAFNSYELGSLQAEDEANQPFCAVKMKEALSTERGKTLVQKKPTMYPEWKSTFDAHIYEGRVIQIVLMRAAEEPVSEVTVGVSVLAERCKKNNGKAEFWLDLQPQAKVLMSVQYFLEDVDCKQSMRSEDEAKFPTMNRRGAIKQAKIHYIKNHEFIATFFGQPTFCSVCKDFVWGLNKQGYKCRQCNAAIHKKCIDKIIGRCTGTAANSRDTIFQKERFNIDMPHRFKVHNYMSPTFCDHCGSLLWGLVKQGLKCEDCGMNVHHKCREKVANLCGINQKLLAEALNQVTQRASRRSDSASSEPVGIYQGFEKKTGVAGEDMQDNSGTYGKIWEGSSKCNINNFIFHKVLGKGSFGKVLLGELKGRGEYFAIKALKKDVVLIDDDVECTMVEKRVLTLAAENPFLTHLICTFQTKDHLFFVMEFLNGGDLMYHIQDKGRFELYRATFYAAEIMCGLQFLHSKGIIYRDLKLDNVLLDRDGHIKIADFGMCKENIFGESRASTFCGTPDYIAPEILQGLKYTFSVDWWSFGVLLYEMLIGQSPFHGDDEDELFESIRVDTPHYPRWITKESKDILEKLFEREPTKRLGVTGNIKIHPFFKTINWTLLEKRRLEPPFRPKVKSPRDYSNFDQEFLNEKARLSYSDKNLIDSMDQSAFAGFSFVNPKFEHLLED

[5] = test system: Human immunodeficiency virus 1; experiment: HIV1-latency reversing activity in human U1 cells incubated for 2 days; assay type: functional, organism-based; conditions: Human immunodeficiency virus 1, U1, 48 h
[6] = test system: Human immunodeficiency virus 1; experiment: HIV1-latency reversing activity in human ACH-2 cell line incubated for 48 hrs; assay type: functional, organism-based; conditions: Human immunodeficiency virus 1, ACH-2, 48 h

EC50 [2] | SMILES | CC50 at 24 h [1] | also measured
2 µM | CCCC(CCC)C(=O)OCC1(CO)CC(=C(C)C)C(=O)O1 (centres undefined) | > 10 µM | Stability [3]: Stable
> 10 µM | CC(C)=C1CC(CO)(COC(=O)C(C)(C)C)OC1=O (centres undefined) | > 10 µM | Stability [3]: Stable; IC50 ([4]; read-out: IC50): > 10 µM
> 10 µM | CC(C)=C1CC(CO)(COC(=O)c2ccccc2)OC1=O (centres undefined) |  | 
> 10 µM | CCC(CC)C(=O)OCC1(CO)CC(=C(C)C)C(=O)O1 (centres undefined) |  | 
> 10 µM | CCCCC(=O)OCC1(CO)CC(=C(C)C)C(=O)O1 (centres undefined) |  | 
> 10 µM | CC(C)=C1CC(CO)(COC(=O)C2CCCCC2)OC1=O (centres undefined) |  | 
0.82 µM | CCCCC(CCCC)C(=O)OCC1(CO)CC(=C(C)C)C(=O)O1 (centres undefined) | > 10 µM | 
> 10 µM | CC(=O)OCC1(CO)CC(=C(C)C)C(=O)O1 (centres undefined) | > 10 µM | IC50 [4]: Not Active
> 10 µM | CC(C)=C1CC(CO)(COC(=O)C(C)C)OC1=O (centres undefined) |  | 
> 10 µM | CC(C)=C1CC(CO)(COC(=O)C2CCC(C)CC2)OC1=O (centres undefined) |  | 

Further lines, the molecule ahead of its results:

SMILES | EC50 [2] | CC50 at 24 h [1] | also measured
CCCCCCCC(CCCCCCC)C(=O)OCC1(CO)CC(=C(C)C)C(=O)O1 (centres undefined) | 0.38 µM | > 10 µM | 
CCCCCC(CCCCC)C(=O)OCC1(CO)CC(=C(C)C)C(=O)O1 (centres undefined) | 0.43 µM | > 10 µM | 
CC(C)=C1CC(CO)(COC(=O)c2ccc3ccccc3c2)OC1=O (centres undefined) | > 10 µM |  | 
CCCCCCC(CCCCCC)C(=O)OCC1(CO)CC(=C(C)C)C(=O)O1 (centres undefined) | 0.22 µM | > 10 µM | Stability [3]: Stable; IC50 ([4]; read-out: IC50): 0.69 µM
C=C(C)[C@]12C[C@@H](COC(=O)c3ccccc3)[C@@]34O[C@@]5(O[C@@H]1[C@@H]3[C@@H]1O[C@]1(CO)[C@@H](O)[C@@]1(O)[C@H]4[C@H]([C@H](C)[C@@H]1OC(=O)c1ccccc1)[C@H](C)CCCCCC[C@H]5O)O2 |  |  | EC50 [5]: 18 pM
CCCCCCCCC(CCCCCCCC)C(=O)OCC1(CO)CC(=C(C)C)C(=O)O1 (centres undefined) | 0.34 µM | > 10 µM | 
CC(=O)O[C@@]12C[C@@H](C)[C@@]3(O)[C@@H](C=C(CO)C[C@]4(O)C(=O)C(C)=C[C@@H]34)[C@@H]1C2(C)C [PROSTRATIN] |  | > 10 µM | 
CCCCCCCCCC(=O)OCC1(CO)CC(=C(C)C)C(=O)O1 (centres undefined) | > 10 µM | > 10 µM | Stability [3]: Unstable; IC50 ([4]; read-out: IC50): 2.2 µM
CCCCCCCCCC(CCCCCCCCC)C(=O)OCC1(CO)CC(=C(C)C)C(=O)O1 (centres undefined) | 0.31 µM | > 10 µM | IC50 ([4]; read-out: IC50): 0.56 µM
CCCCCCCCCCc1ccc2c(c1)N(C)[C@@H](C(C)C)C(=O)N[C@H](CO)C2 |  |  | EC50 [6]: 0.025 µM
